Measurements published in ChEMBL document CHEMBL1629612, “Characterization and sequence analysis of extended-spectrum-{beta}-lactamase-encoding genes from Escherichia coli, Klebsiella pneumoniae, and Proteus mirabilis isolates collected during tigecycline phase 3 clinical trials” (2009).
≈ marks a conversion by molar mass, not a printed value.

Assays:
Assay type in all cases: functional
Klebsiella pneumoniae [1] = assay: Antimicrobial activity against Klebsiella pneumoniae expressing beta-lactamase CTX by Etest based on multiple determinants
Method in brief: (§1)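 Clinical isolates from tigecycline phase 3 trials were received as frozen primary cultures. Repeat isolates from one patient were riboprinted, and only the first of identical strains was kept. β-lactamase genes were assigned by PCR against control strains, plus isoelectric focusing. ESBL confirmation used Etest ESBL strips carrying ceftazidime or cefotaxime with clavulanic acid, read per the manufacturer's instructions.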

Escherichia coli [2] = assay: Antimicrobial activity against Escherichia coli expressing beta-lactamase AmpC by Etest
Method in brief: (§2)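 Clinical isolates from tigecycline phase 3 trials were received as frozen primary cultures. Serial isolates from one patient were riboprinted, and only the first of identical strains was kept. β-Lactamase genes were assigned by PCR. ESBL confirmation used Etest ESBL strips carrying ceftazidime or cefotaxime, alone and combined with clavulanic acid, following the strip maker's instructions.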

Escherichia coli [3] = assay: Antimicrobial activity against Escherichia coli expressing beta-lactamase AmpC and extended-spectrum beta-lactamase by Etest; method in brief: as §2
Escherichia coli [4] = assay: Antimicrobial activity against Escherichia coli extended-spectrum beta-lactamase producing isolate by Etest; method in brief: as §2
Escherichia coli [5] = assay: Antimicrobial activity against Escherichia coli expressing beta-lactamase CTX and SHV by Etest; method in brief: as §2
Klebsiella pneumoniae [6] = assay: Antimicrobial activity against Klebsiella pneumoniae expressing beta-lactamase DHA by Etest; method in brief: as §2
Proteus mirabilis [7] = assay: Antimicrobial activity against Proteus mirabilis extended-spectrum beta-lactamase producing isolate by Etest; method in brief: as §1
Klebsiella pneumoniae [8] = assay: Antimicrobial activity against Klebsiella pneumoniae expressing extended-spectrum beta-lactamase and beta-lactamase AmpC by Etest; method in brief: as §2
Proteus mirabilis [9] = assay: Antimicrobial activity against Proteus mirabilis expressing extended-spectrum beta-lactamase by Etest based on multiple determinants; method in brief: as §1
Proteus mirabilis [10] = assay: Antimicrobial activity against Proteus mirabilis expressing extended-spectrum beta-lactamase by Etest based on single determinant; method in brief: as §1
Klebsiella pneumoniae [11] = assay: Antimicrobial activity against Klebsiella pneumoniae expressing beta-lactamase CTX by Etest based on single determinant; method in brief: as §1
Klebsiella pneumoniae [12] = assay: Antimicrobial activity against Klebsiella pneumoniae expressing beta-lactamase SHV by Etest based on single determinant; method in brief: as §1
Escherichia coli [13] = assay: Antimicrobial activity against Escherichia coli expressing beta-lactamase CTX by Etest based on single determinant; method in brief: as §2
Klebsiella pneumoniae [14] = assay: Antimicrobial activity against Klebsiella pneumoniae expressing beta-lactamase SHV by Etest based on multiple determinants; method in brief: as §1
Proteus mirabilis [15] = assay: Antimicrobial activity against Proteus mirabilis expressing beta-lactamase AmpC by Etest; method in brief: as §1
Klebsiella pneumoniae [16] = assay: Antimicrobial activity against Klebsiella pneumoniae extended-spectrum beta-lactamase producing isolate by Etest; method in brief: as §1
Escherichia coli [17] = assay: Antimicrobial activity against Escherichia coli expressing beta-lactamase CTX by Etest based on multiple determinants; method in brief: as §2
Klebsiella pneumoniae [18] = assay: Antimicrobial activity against Klebsiella pneumoniae expressing beta-lactamase SHV and CTX by Etest; method in brief: as §1
Escherichia coli [19] = assay: Antimicrobial activity against Escherichia coli expressing beta-lactamase SHV by Etest; method in brief: as §2

Compound	MIC50 (Klebsiella pneumoniae [1])	MIC90 (Klebsiella pneumoniae [1])	MIC50 (Escherichia coli [3])	MIC90 (Escherichia coli [3])	MIC50 (Escherichia coli [4])	MIC90 (Escherichia coli [4])	MIC50 (Escherichia coli [5])	MIC90 (Escherichia coli [5])	MIC50 (Proteus mirabilis [7])	MIC90 (Proteus mirabilis [7])	MIC (Klebsiella pneumoniae [8])	MIC (Proteus mirabilis [9])	MIC (Proteus mirabilis [10])	MIC50 (Klebsiella pneumoniae [11])	MIC90 (Klebsiella pneumoniae [11])	MIC50 (Klebsiella pneumoniae [12])	MIC90 (Klebsiella pneumoniae [12])	MIC50 (Escherichia coli [13])	MIC90 (Escherichia coli [13])	MIC (Klebsiella pneumoniae [14])	further results
C[C@@H](O)[C@H]1C(=O)N2C(C(=O)O)=C(SCCNC=N)C[C@H]12 [IMIPENEM ANHYDROUS]	0.25 mg/L (≈ 0.835 µM)	0.5 mg/L (≈ 1.67 µM)	0.25 mg/L (≈ 0.835 µM)	0.5 mg/L (≈ 1.67 µM)	≤ 0.12 mg/L	0.25 mg/L (≈ 0.835 µM)	≤ 0.12 mg/L	0.25 mg/L (≈ 0.835 µM)	2 mg/L (≈ 6.68 µM)	4 mg/L (≈ 13.4 µM)	0.06 mg/L (≈ 0.2 µM)	2 mg/L (≈ 6.68 µM)	0.5 mg/L (≈ 1.67 µM)	0.25 mg/L (≈ 0.835 µM)	0.5 mg/L (≈ 1.67 µM)	0.25 mg/L (≈ 0.835 µM)	1 mg/L (≈ 3.34 µM)	≤ 0.12 mg/L	0.25 mg/L (≈ 0.835 µM)	0.12 mg/L (≈ 0.401 µM)	MIC (Escherichia coli [2]): 0.12 mg/L (≈ 0.401 µM); MIC (Klebsiella pneumoniae [6]): 0.5 mg/L (≈ 1.67 µM); MIC (Proteus mirabilis [15]): 1 mg/L (≈ 3.34 µM); MIC50 (Klebsiella pneumoniae [16]): 0.25 mg/L (≈ 0.835 µM); MIC90 (Klebsiella pneumoniae [16]): 1 mg/L (≈ 3.34 µM); MIC50 (Escherichia coli [17]): ≤ 0.12 mg/L; MIC90 (Escherichia coli [17]): 0.25 mg/L (≈ 0.835 µM); MIC50 (Klebsiella pneumoniae [18]): 0.25 mg/L (≈ 0.835 µM); MIC90 (Klebsiella pneumoniae [18]): 0.5 mg/L (≈ 1.67 µM)
C[C@H]1COc2c(N3CCN(C)CC3)c(F)cc3c(=O)c(C(=O)O)cn1c23.C[C@H]1COc2c(N3CCN(C)CC3)c(F)cc3c(=O)c(C(=O)O)cn1c23.O [LEVOFLOXACIN]	4 mg/L	16 mg/L	16 mg/L	> 16 mg/L	16 mg/L	> 16 mg/L	16 mg/L	> 16 mg/L	8 mg/L	> 16 mg/L	2 mg/L	2 mg/L	0.12 mg/L	4 mg/L	> 16 mg/L	0.5 mg/L	16 mg/L	16 mg/L	> 16 mg/L	0.12 mg/L	MIC (Proteus mirabilis [15]): 4 mg/L; MIC50 (Klebsiella pneumoniae [16]): 2 mg/L; MIC90 (Klebsiella pneumoniae [16]): > 16 mg/L; MIC50 (Escherichia coli [17]): > 16 mg/L; MIC90 (Escherichia coli [17]): > 16 mg/L; MIC50 (Klebsiella pneumoniae [18]): 0.5 mg/L; MIC90 (Klebsiella pneumoniae [18]): > 16 mg/L
CN(C)c1ccc(O)c2c1C[C@H]1C[C@H]3[C@H](N(C)C)C(O)=C(C(N)=O)C(=O)[C@@]3(O)C(O)=C1C2=O [MINOCYCLINE]	4 mg/L (≈ 8.74 µM)	16 mg/L (≈ 35 µM)	4 mg/L (≈ 8.74 µM)	> 64 mg/L	4 mg/L (≈ 8.74 µM)	32 mg/L (≈ 69.9 µM)	4 mg/L (≈ 8.74 µM)	16 mg/L (≈ 35 µM)	64 mg/L (≈ 140 µM)	> 64 mg/L	4 mg/L (≈ 8.74 µM)	16 mg/L (≈ 35 µM)	16 mg/L (≈ 35 µM)	4 mg/L (≈ 8.74 µM)	32 mg/L (≈ 69.9 µM)	4 mg/L (≈ 8.74 µM)	64 mg/L (≈ 140 µM)	4 mg/L (≈ 8.74 µM)	32 mg/L (≈ 69.9 µM)	2 mg/L (≈ 4.37 µM)	MIC (Escherichia coli [2]): 1 mg/L (≈ 2.19 µM); MIC (Klebsiella pneumoniae [6]): 4 mg/L (≈ 8.74 µM); MIC (Proteus mirabilis [15]): 16 mg/L (≈ 35 µM); MIC50 (Klebsiella pneumoniae [16]): 4 mg/L (≈ 8.74 µM); MIC90 (Klebsiella pneumoniae [16]): 64 mg/L (≈ 140 µM); MIC (Escherichia coli [19]): 2 mg/L (≈ 4.37 µM); MIC50 (Escherichia coli [17]): 4 mg/L (≈ 8.74 µM); MIC90 (Escherichia coli [17]): 32 mg/L (≈ 69.9 µM); MIC50 (Klebsiella pneumoniae [18]): 8 mg/L (≈ 17.5 µM); MIC90 (Klebsiella pneumoniae [18]): 64 mg/L (≈ 140 µM)
CN(C)c1cc(NC(=O)CNC(C)(C)C)c(O)c2c1C[C@H]1C[C@H]3[C@H](N(C)C)C(O)=C(C(N)=O)C(=O)[C@@]3(O)C(O)=C1C2=O [TIGECYCLINE]	0.5 mg/L (≈ 0.854 µM)	1 mg/L (≈ 1.71 µM)	0.25 mg/L (≈ 0.427 µM)	0.5 mg/L (≈ 0.854 µM)	0.25 mg/L (≈ 0.427 µM)	0.5 mg/L (≈ 0.854 µM)	0.25 mg/L (≈ 0.427 µM)	0.5 mg/L (≈ 0.854 µM)	2 mg/L (≈ 3.41 µM)	16 mg/L (≈ 27.3 µM)	0.5 mg/L (≈ 0.854 µM)	0.5 mg/L (≈ 0.854 µM)	2 mg/L (≈ 3.41 µM)	1 mg/L (≈ 1.71 µM)	2 mg/L (≈ 3.41 µM)	0.5 mg/L (≈ 0.854 µM)	1 mg/L (≈ 1.71 µM)	0.25 mg/L (≈ 0.427 µM)	0.5 mg/L (≈ 0.854 µM)	0.5 mg/L (≈ 0.854 µM)	MIC (Escherichia coli [2]): 0.25 mg/L (≈ 0.427 µM); MIC (Escherichia coli [5]): 0.25 mg/L (≈ 0.427 µM); MIC (Klebsiella pneumoniae [6]): 0.5 mg/L (≈ 0.854 µM); MIC (Proteus mirabilis [15]): 2 mg/L (≈ 3.41 µM); MIC50 (Klebsiella pneumoniae [16]): 0.5 mg/L (≈ 0.854 µM); MIC90 (Klebsiella pneumoniae [16]): 2 mg/L (≈ 3.41 µM); MIC (Escherichia coli [19]): 0.12 mg/L (≈ 0.205 µM); MIC50 (Escherichia coli [17]): 0.5 mg/L (≈ 0.854 µM); MIC90 (Escherichia coli [17]): 0.5 mg/L (≈ 0.854 µM); MIC50 (Klebsiella pneumoniae [18]): 0.5 mg/L (≈ 0.854 µM); MIC90 (Klebsiella pneumoniae [18]): 2 mg/L (≈ 3.41 µM)
NC[C@H]1O[C@H](O[C@H]2[C@H](O)[C@@H](O[C@H]3O[C@H](CO)[C@@H](O)[C@H](N)[C@H]3O)[C@H](N)C[C@@H]2N)[C@H](N)C[C@@H]1O [TOBRAMYCIN]	32 mg/L (≈ 68.4 µM)	> 32 mg/L	16 mg/L (≈ 34.2 µM)	> 32 mg/L	32 mg/L (≈ 68.4 µM)	> 32 mg/L	32 mg/L (≈ 68.4 µM)	> 32 mg/L	8 mg/L (≈ 17.1 µM)	> 32 mg/L	0.25 mg/L (≈ 0.535 µM)	4 mg/L (≈ 8.56 µM)	0.5 mg/L (≈ 1.07 µM)	16 mg/L (≈ 34.2 µM)	> 32 mg/L	16 mg/L (≈ 34.2 µM)	> 32 mg/L	32 mg/L (≈ 68.4 µM)	> 32 mg/L	0.5 mg/L (≈ 1.07 µM)	MIC (Escherichia coli [2]): 1 mg/L (≈ 2.14 µM); MIC (Klebsiella pneumoniae [6]): 16 mg/L (≈ 34.2 µM); MIC (Proteus mirabilis [15]): 4 mg/L (≈ 8.56 µM); MIC50 (Klebsiella pneumoniae [16]): 32 mg/L (≈ 68.4 µM); MIC90 (Klebsiella pneumoniae [16]): > 32 mg/L; MIC (Escherichia coli [19]): 0.25 mg/L (≈ 0.535 µM); MIC50 (Escherichia coli [17]): 32 mg/L (≈ 68.4 µM); MIC90 (Escherichia coli [17]): > 32 mg/L; MIC50 (Klebsiella pneumoniae [18]): 32 mg/L (≈ 68.4 µM); MIC90 (Klebsiella pneumoniae [18]): > 32 mg/L
